Active and inactive are the calls of the source. The rule behind the calls is not given here.
Legend:
Leishmania major = assay: Antileishmanial activity against intracellular Leishmania major amastigotes; assay type: functional, organism-based
Leishmania donovani [1] = assay: Antileishmanial activity against […] Leishmania donovani AG83-S infected in mouse J774 macrophage; assay type: functional, organism-based
Leishmania donovani [2] = assay: Antileishmanial activity against antimony resistant Leishmania donovani MC4-R infected in mouse J774 macrophage; assay type: functional, organism-based
Leishmania donovani [3] = assay: Antileishmanial activity against antimony resistant Leishmania donovani MC8-R infected in mouse J774 macrophage; assay type: functional, organism-based
Leishmania donovani [4] = assay: Antileishmanial activity against Leishmania donovani promastigotes in ip dosed BALB/c mouse assessed as inhibition of liver parasitemia; assay type: functional, organism-based
Method in brief: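 Murine VL model in L. donovani-infected mice. Compounds were dissolved in water and given i.p. or p.o. once daily for 5 days (4 days for one i.p. regimen). Liver parasitemia was compared with untreated controls by unpaired Student's t test, P ≤ 0.05.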

[5] = Clearance in Swiss Webster mouse at 1 mg/kg, iv by HPLC-MS/MS analysis; assay type: ADME, organism-based; set-up: dose 1 mg/kg, route intravenous; details: in vivo
Method in brief: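 Male Swiss Webster mice, n = 3 per time point. For i.v., the compound was dissolved in sterile water, diluted 1:1 with 2× saline, and given as a tail-vein bolus over ~10–20 s. For p.o., it was given by gavage in sterile water. Dose volume was 5 ml/kg. Terminal plasma was taken from 5 min to 72 h and measured by HPLC-MS/MS (calibration 2.5–10,000 nM). Parameters came from noncompartmental analysis.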

[6] = Volume of distribution in Swiss Webster mouse at 1 mg/kg, iv by HPLC-MS/MS analysis; assay type: ADME, organism-based; set-up: dose 1 mg/kg, route intravenous; details: in vivo
Method in brief: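 Male Swiss Webster mice (n = 3 per time point), single dose by oral gavage (sterile water solution) or tail-vein bolus i.v. (water diluted 1:1 with 2× saline, over ~10–20 s); dose volume 5 ml/kg. Terminal blood sampled from 5 min to 72 h postdose; plasma quantified by HPLC-MS/MS (positive-ion SRM). Noncompartmental analysis gave Cmax, Tmax, AUC0-∞, CL, Vss; bioavailability from p.o. versus i.v. exposure.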

Mus musculus [7] = assay: Hepatotoxicity in BALB/c mouse assessed as AST level in serum at 5 mg/kg/day, iv administered for five days (Rvb= 65 U/L); assay type: toxicity, organism-based; set-up: route intravenous; details: in vivo
Mus musculus [8] = assay: Hepatotoxicity in BALB/c mouse assessed as ALT level in serum at 5 mg/kg/day, iv administered for five days (Rvb= 34 U/L); assay type: toxicity, organism-based; set-up: route intravenous; details: in vivo
Mus musculus [9] = assay: Hepatotoxicity in BALB/c mouse assessed as ALT level in serum at 20 mg/kg/day, iv administered for five days (Rvb= 34 U/L); assay type: toxicity, organism-based; set-up: route intravenous; details: in vivo
Mus musculus [10] = assay: Hepatotoxicity in BALB/c mouse assessed as AST level in serum at 50 mg/kg/day, po administered for five days (Rvb= 70 U/L); assay type: toxicity, organism-based; set-up: route oral; details: in vivo
Mus musculus [11] = assay: Hepatotoxicity in BALB/c mouse assessed as ALT level in serum at 25 mg/kg/day, po administered for five days (Rvb= 36 U/L); assay type: toxicity, organism-based; set-up: route oral; details: in vivo
Mus musculus [12] = assay: Renal toxicity in BALB/c mouse assessed as blood urea nitrogen level in serum at 5 mg/kg/day, iv administered for five days (Rvb= 20 mg/dl); assay type: organism-based; set-up: route intravenous; details: in vivo
Method in brief: (§1)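 Female BALB/c mice (n = 5 per dose), dosed once daily for 5 consecutive days p.o. (20 ml/kg) or i.v. (10 ml/kg) with compound in sterile water, prepared fresh daily under yellow light. Vehicle controls n = 5 per route. Clinical observations, body weights, serum chemistry and hematology on day 6 before necropsy; histopathology of formalin-fixed tissues. Chemistry analysed by one-way ANOVA with Dunnett's posttest.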

Mus musculus [13] = assay: Renal toxicity in BALB/c mouse assessed as blood urea nitrogen level in serum at 20 mg/kg/day, iv administered for five days (Rvb= 20 mg/dl); assay type: organism-based; set-up: route intravenous; details: in vivo; method in brief: as §1
Mus musculus [14] = assay: Renal toxicity in BALB/c mouse assessed as phosphorus level in serum at 20 mg/kg/day, iv administered for five days (Rvb= 6.1 mg/dl); assay type: organism-based; set-up: route intravenous; details: in vivo; method in brief: as §1
Mus musculus [15] = assay: Renal toxicity in BALB/c mouse assessed as blood urea nitrogen level in serum at 25 mg/kg/day, po administered for five days (Rvb= 29 mg/dl); assay type: organism-based; set-up: route oral; details: in vivo; method in brief: as §1
Mus musculus [16] = assay: Hepatotoxicity in BALB/c mouse assessed as alkaline phosphatase level in serum at 25 mg/kg/day, po administered for five days (Rvb= 129 U/L); assay type: toxicity, organism-based; set-up: route oral; details: in vivo
Mus musculus [17] = assay: Hepatotoxicity in BALB/c mouse assessed as alkaline phosphatase level in serum at 50 mg/kg/day, po administered for five days (Rvb= 129 U/L); assay type: toxicity, organism-based; set-up: route oral; details: in vivo
Mus musculus [18] = assay: Renal toxicity in BALB/c mouse assessed as phosphorus level in serum at 50 mg/kg/day, po administered for five days (Rvb= 5.3 mg/dl); assay type: organism-based; set-up: route oral; details: in vivo; method in brief: as §1
[19] = Half life in human liver microsome by HPLC-MS/MS analysis in presence of 0.1 uM NADPH; assay type: ADME; details: liver microsomes
Method in brief: (§2)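 Pooled liver microsomes with NADPH. Substrate at final 0.1, 1.0 and 10 μM with 0.5% DMSO, incubated up to 60 min at 37°C. Reactions were stopped with 7:1 methanol-water containing 0.1% TFA and 30 nM internal standard. Remaining substrate was measured by HPLC-MS/MS, and t1/2 came from a one-phase exponential decay fit.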

[20] = Half life in human liver microsome by HPLC-MS/MS analysis in presence of 1 uM NADPH; assay type: ADME; details: liver microsomes; method in brief: as §2
[21] = Half life in rat liver microsome by HPLC-MS/MS analysis in presence of 0.1 uM NADPH; assay type: ADME; details: liver microsomes
Method in brief: (§3)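 Pooled liver microsomes (human, mouse, rat) with NADPH. Substrate added from DMSO to final 0.1, 1.0 or 10 μM, with 0.5% (vol/vol) organic solvent. Incubated at 37°C for up to 60 min. Stopped with 2 volumes of 7:1 methanol-water containing 0.1% TFA and 30 nM internal standard, then centrifuged. Remaining substrate was measured by HPLC-MS/MS, and t1/2 was obtained by one-phase exponential decay fit (t1/2 = 0.693/k).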

[22] = Half life in rat liver microsome by HPLC-MS/MS analysis in presence of 1 uM NADPH; assay type: ADME; details: liver microsomes; method in brief: as §3
[23] = Half life in rat liver microsome by HPLC-MS/MS analysis in presence of 10 uM NADPH; assay type: ADME; details: liver microsomes; method in brief: as §3
[24] = Half life in mouse liver microsome by HPLC-MS/MS analysis in presence of 0.1 uM NADPH; assay type: ADME; details: liver microsomes; method in brief: as §3
[25] = Half life in mouse liver microsome by HPLC-MS/MS analysis in presence of 1 uM NADPH; assay type: ADME; details: liver microsomes; method in brief: as §3
[26] = Half life in mouse liver microsome by HPLC-MS/MS analysis in presence of 10 uM NADPH; assay type: ADME; details: liver microsomes; method in brief: as §3
[27] = Half life in golden Syrian hamster liver microsomes by HPLC-MS/MS analysis in presence of 0.1 uM NADPH; assay type: ADME, Mesocricetus auratus, Microsome; method in brief: as §2
[28] = Half life in golden Syrian hamster liver microsome by HPLC-MS/MS analysis in presence of 10 uM NADPH; assay type: ADME, Mesocricetus auratus; details: liver microsomes; method in brief: as §2

| SMILES | IC50 (Leishmania major) | IC50 (Leishmania donovani [1]) | IC50 (Leishmania donovani [2]) | IC50 (Leishmania donovani [3]) | Activity (Leishmania donovani [4]) | clearance [5] | Vd [6] | Activity (Mus musculus [7]) | Activity (Mus musculus [8]) | Activity (Mus musculus [9]) | Activity (Mus musculus [10]) | Activity (Mus musculus [11]) | Activity (Mus musculus [12]) | Activity (Mus musculus [13]) | Activity (Mus musculus [14]) | Activity (Mus musculus [15]) | Activity (Mus musculus [16]) | Activity (Mus musculus [17]) | Activity (Mus musculus [18]) | half-life [19] | other results |
| --- | --- | --- | --- | --- | --- | --- | --- | --- | --- | --- | --- | --- | --- | --- | --- | --- | --- | --- | --- | --- | --- |
| CCOc1cc(NC(=N)c2ccccn2)ccc1-c1ccc(-c2ccc(NC(=N)c3ccccn3)cc2OCC)o1 | 26 nM | 130 nM | 150 nM | 160 nM | Active | 45 mL/min/kg | 36 L/kg | 80 U/L | 43 U/L | 57 U/L | 77 U/L | 31 U/L | 18 mg/dL | 27 mg/dL | 7.3 mg/dL | 29 mg/dL | 136 U/L | 130 U/L | 7.2 mg/dL | > 2 h | half-life [20]: > 2 h; half-life [21]: 1.33 h; half-life [22]: > 2 h; half-life [23]: > 2 h; half-life [24]: 0.25 h; half-life [25]: 0.783 h; half-life [26]: > 2 h; half-life [27]: 1.25 h; half-life [28]: > 2 h |
| CC(C)Oc1cc(NC(=N)c2ccccn2)ccc1-c1ccc(-c2ccc(NC(=N)c3ccccn3)cc2OC(C)C)o1 | 14 nM | 90 nM | 76 nM | 64 nM | Active | 9.9 mL/min/kg | 14 L/kg | 76 U/L | 36 U/L | 50 U/L | 90 U/L | 44 U/L | 19 mg/dL | 26 mg/dL | 6.5 mg/dL | 27 mg/dL | 126 U/L | 123 U/L | 8.3 mg/dL | > 2 h | half-life [20]: > 2 h; half-life [21]: 1.6 h; half-life [22]: > 2 h; half-life [23]: > 2 h; half-life [24]: 0.433 h; half-life [25]: > 2 h; half-life [26]: > 2 h; half-life [27]: 0.65 h; half-life [28]: > 2 h |
